Assay results published in ChEMBL document CHEMBL3286091, “Novel N-linked aminopiperidine-based gyrase inhibitors with improved hERG and in vivo efficacy against Mycobacterium tuberculosis” (J Med Chem, 2014).
Converted amounts (≈) assume the structure as drawn. The source made the active and inactive calls. The calls are words filed in the database; no cut-off is given here.

Columns and labels:
[1] = test system: Mycobacterium tuberculosis; experiment: Antimycobacterial activity against wild-type Mycobacterium tuberculosis H37Rv ATCC 27294 after 16 to 18 days by BACTEC 7H12B microdilution method; assay type: functional
[2] = test system: Mycobacterium tuberculosis; experiment: Antimycobacterial activity against Mycobacterium tuberculosis clinical isolates after 2 to 4 weeks by BACTEC 460 radiometric assay; assay type: functional
[3] = target: DNA gyrase subunit A/DNA gyrase subunit B (Mycobacterium tuberculosis (strain ATCC 25618 / H37Rv), UniProt P9WG45+P9WG47); experiment: Inhibition of Mycobacterium tuberculosis H37Rv DNA gyrase holoenzyme-mediated supercoiling of pBR322 DNA after 90 mins by agarose gel electrophoresis
Sequence of DNA gyrase subunit A/DNA gyrase subunit B (P9WG45 whole entry): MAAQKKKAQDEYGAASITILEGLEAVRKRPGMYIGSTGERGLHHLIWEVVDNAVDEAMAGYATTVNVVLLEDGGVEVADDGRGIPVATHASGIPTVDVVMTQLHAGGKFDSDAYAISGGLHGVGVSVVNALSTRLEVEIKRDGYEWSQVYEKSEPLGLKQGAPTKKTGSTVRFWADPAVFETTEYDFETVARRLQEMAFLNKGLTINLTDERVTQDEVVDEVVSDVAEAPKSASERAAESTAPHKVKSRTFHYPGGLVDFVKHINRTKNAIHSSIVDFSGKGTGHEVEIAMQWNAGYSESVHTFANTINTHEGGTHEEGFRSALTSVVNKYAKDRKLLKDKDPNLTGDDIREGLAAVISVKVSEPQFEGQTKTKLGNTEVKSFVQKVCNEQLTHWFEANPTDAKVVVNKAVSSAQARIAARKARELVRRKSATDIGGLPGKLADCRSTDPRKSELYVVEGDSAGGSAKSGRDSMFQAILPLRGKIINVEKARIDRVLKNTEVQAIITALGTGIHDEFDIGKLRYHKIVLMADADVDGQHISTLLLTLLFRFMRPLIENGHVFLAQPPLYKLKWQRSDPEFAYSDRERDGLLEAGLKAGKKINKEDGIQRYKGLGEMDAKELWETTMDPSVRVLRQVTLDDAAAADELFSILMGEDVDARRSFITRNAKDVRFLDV
Sequence of DNA gyrase subunit A/DNA gyrase subunit B (P9WG47 whole entry): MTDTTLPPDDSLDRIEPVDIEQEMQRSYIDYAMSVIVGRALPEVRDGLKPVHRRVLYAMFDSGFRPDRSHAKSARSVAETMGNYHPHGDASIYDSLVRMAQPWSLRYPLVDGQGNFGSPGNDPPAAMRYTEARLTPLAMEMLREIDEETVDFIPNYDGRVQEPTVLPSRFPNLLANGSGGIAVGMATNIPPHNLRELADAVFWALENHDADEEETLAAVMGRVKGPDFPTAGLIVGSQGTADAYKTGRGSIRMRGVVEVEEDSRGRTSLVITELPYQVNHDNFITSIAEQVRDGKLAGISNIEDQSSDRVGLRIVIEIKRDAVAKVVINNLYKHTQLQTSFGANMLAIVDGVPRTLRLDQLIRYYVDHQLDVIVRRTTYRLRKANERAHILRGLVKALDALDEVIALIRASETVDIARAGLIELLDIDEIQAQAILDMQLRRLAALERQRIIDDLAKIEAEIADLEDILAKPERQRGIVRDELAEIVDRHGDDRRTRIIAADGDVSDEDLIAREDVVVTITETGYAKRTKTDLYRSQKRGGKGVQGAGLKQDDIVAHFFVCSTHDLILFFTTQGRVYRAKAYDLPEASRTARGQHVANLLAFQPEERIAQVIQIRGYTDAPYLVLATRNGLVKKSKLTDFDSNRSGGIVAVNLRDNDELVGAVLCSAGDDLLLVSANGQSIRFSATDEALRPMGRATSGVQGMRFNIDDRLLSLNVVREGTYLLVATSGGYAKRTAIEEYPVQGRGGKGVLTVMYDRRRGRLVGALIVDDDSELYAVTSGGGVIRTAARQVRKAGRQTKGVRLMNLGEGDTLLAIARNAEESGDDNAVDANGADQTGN

[4] = target: DNA gyrase subunit B (Mycobacterium smegmatis, UniProt P0C559); experiment: Inhibition of Mycobacterium smegmatis DNA gyrase-B ATPase activity; set-up: species or system Mycolicibacterium smegmatis
Sequence of DNA gyrase subunit B (P0C559 whole entry): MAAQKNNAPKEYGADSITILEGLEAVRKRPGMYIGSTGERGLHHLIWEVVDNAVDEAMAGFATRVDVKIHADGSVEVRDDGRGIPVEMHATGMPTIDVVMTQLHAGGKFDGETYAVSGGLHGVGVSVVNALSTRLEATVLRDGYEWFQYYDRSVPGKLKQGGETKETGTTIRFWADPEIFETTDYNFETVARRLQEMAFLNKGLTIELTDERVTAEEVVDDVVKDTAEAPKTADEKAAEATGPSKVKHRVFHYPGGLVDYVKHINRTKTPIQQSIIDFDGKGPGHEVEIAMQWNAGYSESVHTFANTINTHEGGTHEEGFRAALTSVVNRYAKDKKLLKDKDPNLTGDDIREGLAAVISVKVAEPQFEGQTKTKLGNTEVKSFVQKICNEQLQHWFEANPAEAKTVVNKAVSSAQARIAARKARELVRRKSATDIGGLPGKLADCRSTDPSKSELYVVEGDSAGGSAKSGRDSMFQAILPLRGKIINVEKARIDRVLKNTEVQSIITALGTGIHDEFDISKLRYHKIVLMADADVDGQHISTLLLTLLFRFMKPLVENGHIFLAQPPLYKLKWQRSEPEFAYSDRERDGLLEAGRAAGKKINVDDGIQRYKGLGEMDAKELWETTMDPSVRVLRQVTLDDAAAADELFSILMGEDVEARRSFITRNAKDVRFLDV

[5] = Apparent permeability from apical to basolateral side in human Caco2 cells; assay type: ADME, cell-based; conditions: Caco-2
[6] = Apparent permeability from basolateral to apical side in human Caco2 cells; assay type: ADME, cell-based; conditions: Caco-2
[7] = target: Voltage-gated inwardly rectifying potassium channel KCNH2 (Homo sapiens, UniProt Q12809); experiment: Inhibition of human ERG by patch clamp electrophysiological analysis
Sequence of Voltage-gated inwardly rectifying potassium channel KCNH2 (Q12809 whole entry): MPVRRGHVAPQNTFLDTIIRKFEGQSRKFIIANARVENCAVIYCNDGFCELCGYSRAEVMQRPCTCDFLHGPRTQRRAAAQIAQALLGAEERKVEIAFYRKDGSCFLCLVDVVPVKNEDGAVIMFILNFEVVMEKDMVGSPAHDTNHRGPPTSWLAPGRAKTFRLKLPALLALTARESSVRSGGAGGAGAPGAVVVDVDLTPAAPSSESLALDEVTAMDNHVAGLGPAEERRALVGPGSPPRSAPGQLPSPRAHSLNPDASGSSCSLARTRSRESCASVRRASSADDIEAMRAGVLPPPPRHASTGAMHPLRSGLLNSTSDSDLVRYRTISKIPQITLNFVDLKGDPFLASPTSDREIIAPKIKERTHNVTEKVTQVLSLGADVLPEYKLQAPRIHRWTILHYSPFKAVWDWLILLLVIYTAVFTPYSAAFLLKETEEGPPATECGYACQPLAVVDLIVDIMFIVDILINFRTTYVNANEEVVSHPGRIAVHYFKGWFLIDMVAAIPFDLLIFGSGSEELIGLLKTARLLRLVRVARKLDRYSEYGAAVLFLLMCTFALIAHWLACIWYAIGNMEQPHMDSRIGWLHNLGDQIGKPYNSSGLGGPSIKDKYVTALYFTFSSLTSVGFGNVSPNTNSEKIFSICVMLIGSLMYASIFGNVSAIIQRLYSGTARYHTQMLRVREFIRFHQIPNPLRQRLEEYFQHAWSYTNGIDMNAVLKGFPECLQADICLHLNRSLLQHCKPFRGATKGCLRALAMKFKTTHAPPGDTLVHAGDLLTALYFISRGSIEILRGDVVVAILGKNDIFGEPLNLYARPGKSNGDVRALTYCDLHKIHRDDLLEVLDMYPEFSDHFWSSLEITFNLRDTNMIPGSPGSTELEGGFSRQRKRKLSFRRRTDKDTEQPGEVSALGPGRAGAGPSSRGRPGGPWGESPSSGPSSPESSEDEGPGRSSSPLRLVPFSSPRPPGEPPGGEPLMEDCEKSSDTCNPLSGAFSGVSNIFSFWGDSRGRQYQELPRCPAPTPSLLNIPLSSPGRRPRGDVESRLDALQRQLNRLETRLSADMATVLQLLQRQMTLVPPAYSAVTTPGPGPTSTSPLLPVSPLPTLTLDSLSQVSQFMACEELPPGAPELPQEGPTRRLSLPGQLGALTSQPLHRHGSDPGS

[8] = Octanol-sodium phosphate buffer partition coefficient, log D of the compound at 10 mM at pH 7.4 by shake-flask method; assay type: physicochemical
[9] = Clearance in rat at 40 mg/kg, po and 5 mg/kg, iv by LC-MS/MS analysis; assay type: ADME, organism-based; conditions: in vivo
Method in brief: (§1)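 Rats were dosed with the 5% dextrose (pH 4−5) formulation, 5 mg/kg iv and 40 mg/kg po. Plasma was precipitated with acetonitrile and analysed by LC−MS/MS with a carbamazepine internal standard. Parameters were derived by noncompartmental analysis.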

[10] = Oral bioavailability in rat at 40 mg/kg by LC-MS/MS analysis; assay type: ADME, organism-based; conditions: in vivo; method in brief: as §1
[11] = Fraction unbound in aminobenzotriazole-pretreated BALB/c mouse plasma infected with Mycobacterium tuberculosis by LC-MS/MS analysis; assay type: ADME, cell-free
[12] = Ratio of fAUC in aminobenzotriazole-pretreated Mycobacterium tuberculosis infected BALB/c mouse at 20 mg/kg, po to MIC for wild-type Mycobacterium tuberculosis H37Rv ATCC 27294
Method in brief: (§2)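 PK was measured in infected, ABT-pretreated mice during efficacy dosing (oral, 5% dextrose pH 4−5) on day 18 or 19. Saphenous blood was taken at 5, 15 and 30 min and 1, 2, 4 and 6 h. Plasma was precipitated with acetonitrile and analysed by LC−MS/MS. AUC came from noncompartmental analysis; free AUC/MIC and %free T>MIC used the unbound fraction and MIC.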

[13] = test system: Mycobacterium tuberculosis; experiment: Antimycobacterial activity against Mycobacterium tuberculosis infected in aminobenzotriazole-pretreated BALB/c mouse chronic tuberculosis model assessed as reduction in log10CFU at 40 to 80 mg/kg, po bid for 8 weeks; assay type: functional, organism-based
Method in brief: (§3)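 Aerosol-infected BALB/c mice in BSL3, three per group. Treatment began 3 days (acute) or 4 weeks (chronic) after infection. ABT 100 mg/kg po in water was given 2 h before oral gavage of compound in 5% dextrose (pH 4−5 with acetic acid), 10 mL/kg, twice daily at 8 h intervals. Courses were 20 days (7 days/week) or 8 weeks (6 days/week). Lung homogenates were plated on 7H11 for cfu.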

[14] = test system: Mus musculus; experiment: fT>MIC in BALB/c mouse infected with Mycobacterium tuberculosis at 20 mg/kg, po; method in brief: as §2
[15] = test system: Mycobacterium tuberculosis; experiment: Antimycobacterial activity against Mycobacterium tuberculosis infected in aminobenzotriazole-pretreated BALB/c mouse chronic tuberculosis model assessed as reduction in log10CFU at 40 to 80 mg/kg, po bid for 20 days; assay type: functional; conditions: dose mg/kg 40-80; method in brief: as §3
[16] = test system: Mycobacterium tuberculosis; experiment: Bactericidal activity against Mycobacterium tuberculosis H37Rv after 10 days by time kill assay; assay type: functional, organism-based
Method in brief: (§4)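 Time-kill in 7H9 broth with 0.2% glycerol, 0.05% Tween 80 and 10% ADC. Serial 2-fold dilutions were added to ~3 × 10^7 cfu/mL H37Rv at 37 °C. Aliquots were plated on 7H11 at days 0, 3, 7 and 10, and plates were incubated up to 28 days at 37 °C, 5% CO2, humidified. Results are given as log10 cfu per concentration.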

[17] = test system: Mus musculus; experiment: fT>MIC in BALB/c mouse infected with Mycobacterium tuberculosis at 80 mg/kg, po; method in brief: as §2
[18] = test system: Mycobacterium tuberculosis; experiment: Bactericidal activity against Mycobacterium tuberculosis H37Rv assessed as reduction in log10CFU at 0.01 to 2 ug/ml after 10 days by time kill assay; assay type: functional; method in brief: as §4
[19] = test system: Mycobacterium tuberculosis; experiment: Antimycobacterial activity against Mycobacterium tuberculosis infected in aminobenzotriazole-pretreated BALB/c mouse acute tuberculosis model assessed as reduction in bacterial burden at 80 to 160 mg/kg, po bid for 20 days; assay type: functional, organism-based; method in brief: as §3
[20] = test system: Mycobacterium tuberculosis; experiment: Bactericidal activity against Mycobacterium tuberculosis H37Rv at 0.01 to 2 ug/ml by time kill assay; assay type: functional, organism-based; conditions: TDE = time-dependent effect; method in brief: as §4
[21] = Ratio of fAUC in aminobenzotriazole-pretreated Mycobacterium tuberculosis infected BALB/c mouse at 80 mg/kg, po to MIC for wild-type Mycobacterium tuberculosis H37Rv ATCC 27294; method in brief: as §2
[22] = test system: Mycobacterium tuberculosis; experiment: Bactericidal activity against Mycobacterium tuberculosis infected in human THP1 cells at 1 ug/ml for 7 days; assay type: functional, THP-1
Method in brief: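 Adherent THP-1 macrophages infected with Mtb were exposed to compound at 1 μg/mL for 7 days at 37 °C. Kill was expressed as log reduction versus the untreated control.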

[23] = test system: Mycobacterium tuberculosis; experiment: Antimycobacterial activity against Mycobacterium tuberculosis infected in aminobenzotriazole-pretreated BALB/c mouse acute tuberculosis model assessed as reduction in bacterial burden at 20 mg/kg, po bid for 20 days; assay type: functional, organism-based; set-up: dose 20 mg/kg; method in brief: as §3

| Compound | MIC [1] [µg/mL] | IC50 [3] [µM] | Papp A→B [5] [×10⁻⁶ cm/s] | Papp B→A [6] [×10⁻⁶ cm/s] | IC50 [7] [µM] | logD at 10000 µM [8] | further results |
| --- | --- | --- | --- | --- | --- | --- | --- |
| CC1COc2c(N3CCN(C)CC3)c(F)cc3c(=O)c(C(=O)O)cn1c23 (centres undefined) [OFLOXACIN] | 0.5 (≈ 1.38 µM) | – | – | – | – | – | MIC90 [2]: > 8 µg/mL |
| Cc1nc(CNC2CCN(CCn3c(=O)ccc4ccc(C#N)cc43)CC2)ccc1C#N | > 16 | > 100 | 17.1 | 9.1 | 5.3 | 1.1 | IC50 [4]: > 100 µM |
| Cc1ncc(CNC2CCN(CCn3c(=O)ccc4ccc(C#N)cc43)CC2)cc1C#N | 0.06 (≈ 0.141 µM) | 0.25 | 13.6 | 7.4 | 26 | 1.3 | clearance [9]: 41 mL/min/kg; bioavailability [10]: > 100%; fraction unbound [11]: 0.43; IC50 [4]: > 100 µM; fAUC/MIC [12]: 159; Activity [13]: Active; fT>MIC [14]: 58%; log10cfu [15]: 0.5 |
| N#Cc1ccc2ccc(=O)n(CCN3CCC(NCc4cc5c(cn4)OCCO5)CC3)c2c1 | 2 (≈ 4.49 µM) | 1.05 | 1.9 | 38.3 | – | 0.7 | IC50 [4]: > 100 µM |
| COc1ccc2ncc(=O)n(CCN3CCC(NCc4cnc(C)c(C#N)c4)CC3)c2n1 | 0.13 (≈ 0.3 µM) | – | – | – | 13 | 1.65 | – |
| COc1cnc2ccc(=O)n(CCN3CCC(NCc4cnc(OC)c(C#N)c4)CC3)c2c1 | 0.06 (≈ 0.134 µM) | – | 13 | 9 | 12 | 1.2 | – |
| Cc1ncc(CN[C@@H]2CCN(CCn3c(=O)ccc4ccc(C#N)cc43)C[C@@H]2F)cc1C#N | 0.25 (≈ 0.562 µM) | – | 14.5 | 13 | – | 1.29 | – |
| O=C1COc2ccc(CN[C@H]3CCN(CCn4c(=O)ccc5ncc(F)cc54)C[C@H]3F)nc2N1 | 0.13 (≈ 0.276 µM) | 0.24 | 8.1 | 12.3 | – | 0.47 | clearance [9]: 63 mL/min/kg; Activity [16]: Dose-dependent effect; bioavailability [10]: > 100%; fraction unbound [11]: 0.44; fT>MIC [17]: 58%; log10cfu [18]: >3; Activity [19]: Active; Activity [20]: tde; fAUC/MIC [21]: 175 |
| COc1cnc2ccc(=O)n(CCN3CC[C@@H](NCc4cnc(C)c(C#N)c4)[C@@H](OC)C3)c2c1 | 0.06 (≈ 0.13 µM) | – | 11.7 | 9.9 | – | 0.99 | clearance [9]: 54 mL/min/kg; bioavailability [10]: 73% |
| CO[C@H]1/C=C/O[C@@]2(C)Oc3c(C)c(O)c4c(O)c(c(/C=N/N5CCN(C)CC5)c(O)c4c3C2=O)NC(=O)/C(C)=C\C=C\[C@H](C)[C@H](O)[C@@H](C)[C@@H](O)[C@@H](C)[C@H](OC(C)=O)[C@@H]1C [RIFAMPIN] | 0.015 (≈ 0.0182 µM) | – | – | – | – | – | – |
| COc1cnc2ccc(=O)n(CCN3CCC(NCc4cnc(C)c(C#N)n4)CC3)c2c1 | 0.5 (≈ 1.15 µM) | – | – | – | 69 | 0.89 | – |
| COc1c(N2C[C@@H]3CCCN[C@@H]3C2)c(F)cc2c(=O)c(C(=O)O)cn(C3CC3)c12 [MOXIFLOXACIN] | 0.06 (≈ 0.149 µM) | – | – | – | – | – | LCK [22]: 2.3 |
| Cc1ncc(CNC2CCN(CCn3c(=O)ccc4ncc(F)cc43)CC2)cc1C#N | 0.25 (≈ 0.595 µM) | – | 18 | 9.8 | 69 | 0.81 | – |
| NNC(=O)c1ccncc1 [ISONIAZID] | 0.06 (≈ 0.438 µM) | – | – | – | – | – | – |
| Cc1ncc(CNC2CCN(CCn3c(=O)ccc4c3ccc(=O)n4C)CC2)cc1C#N | > 32 | – | – | – | 33 | -0.6 | – |
| COc1cnc2ccc(=O)n(CCN3CC[C@@H](NCc4cnc(C)c(C#N)c4)[C@@H](F)C3)c2c1 | 0.06 (≈ 0.133 µM) | 0.25 | 13.6 | 7.4 | 90 | 1.29 | clearance [9]: 42 mL/min/kg; bioavailability [10]: 52%; LCK [22]: 1.3 |
| Cc1ncc(CN[C@@H]2CCN(CCn3c(=O)ccc4ncc(F)cc43)C[C@@H]2F)cc1C#N | 0.25 (≈ 0.57 µM) | – | 17.7 | 15.4 | – | 0.92 | clearance [9]: 30 mL/min/kg; bioavailability [10]: > 100% |
| COc1cnc2ccc(=O)n(CCN3CC[C@@H](NCc4ccc5c(n4)NC(=O)CO5)[C@@H](OC)C3)c2c1 | 0.13 (≈ 0.263 µM) | – | – | – | > 100 | 0.4 | – |
| COc1cnc2ncc(=O)n(CCN3CCC(NCc4cnc(C)c(C#N)c4)CC3)c2c1 | 0.13 (≈ 0.3 µM) | – | – | – | > 100 | 0.38 | – |
| O=C(O)c1cn(C2CC2)c2cc(N3CCNCC3)c(F)cc2c1=O [CIPROFLOXACIN] | 0.25 (≈ 0.754 µM) | – | – | – | – | – | – |
| COc1cc(C#N)c2ccc(=O)n(CCN3CCC(NCc4cnc(C)c(C#N)c4)CC3)c2c1 | 0.01 (≈ 0.0219 µM) | 0.065 | 10 | 4.7 | 2.5 | 1.86 | clearance [9]: 10 mL/min/kg; bioavailability [10]: 59% |
| COc1cnc2ccc(=O)n(CCN3CCC(NC(=O)c4cnc(C)c(C#N)c4)CC3)c2c1 | 0.13 (≈ 0.291 µM) | – | 4.2 | 13 | 74 | 1.4 | – |
| N#Cc1ccc2ccc(=O)n(CCN3CCC(NCc4ccc5c(n4)NC(=O)CO5)CC3)c2c1 | 0.13 (≈ 0.284 µM) | 0.11 | 2 | 12.6 | – | 0.4 | Activity [23]: Active; clearance [9]: 187 mL/min/kg; bioavailability [10]: 11%; IC50 [4]: > 100 µM; MIC90 [2]: < 0.5 µg/mL |
| COc1ccc2c(ccc(=O)n2CCN2CCC(NCc3cnc(C)c(C#N)c3)CC2)n1 | 4 (≈ 9.25 µM) | – | – | – | 10 | – | – |
| COc1cnc2ccc(=O)n(CCN3CC[C@@H](NCc4ccc5c(n4)NC(=O)CO5)[C@@H](F)C3)c2c1 | 0.03 (≈ 0.0622 µM) | – | 4.1 | 10.8 | – | 0.64 | – |
| COc1ccc2ccc(=O)n(CCN3CCC(NCc4ccc5c(n4)NC(=O)CO5)CC3)c2n1 | 0.25 (≈ 0.538 µM) | 0.15 | 1.1 | 25 | 21 | 0.8 | IC50 [4]: > 100 µM |
